Compounds with a hit are over-represented: about 2.1% of the library has one in this group of screens.
TRPML3 ag = activates the human TRPML3 channel | 0.29% of 220,000 active | activation, % at 3 µM | AID 1448 | HEK293 TRPML3-YFP, Fluo-8 calcium fluorescence; 100% = the carbachol control signal;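 active = activation above its plate's cutoff, the mean activation of the plate's test wells plus 3 SD, cut at about 12% in these data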
Target sequence (Q8TDD5 whole entry, looked up): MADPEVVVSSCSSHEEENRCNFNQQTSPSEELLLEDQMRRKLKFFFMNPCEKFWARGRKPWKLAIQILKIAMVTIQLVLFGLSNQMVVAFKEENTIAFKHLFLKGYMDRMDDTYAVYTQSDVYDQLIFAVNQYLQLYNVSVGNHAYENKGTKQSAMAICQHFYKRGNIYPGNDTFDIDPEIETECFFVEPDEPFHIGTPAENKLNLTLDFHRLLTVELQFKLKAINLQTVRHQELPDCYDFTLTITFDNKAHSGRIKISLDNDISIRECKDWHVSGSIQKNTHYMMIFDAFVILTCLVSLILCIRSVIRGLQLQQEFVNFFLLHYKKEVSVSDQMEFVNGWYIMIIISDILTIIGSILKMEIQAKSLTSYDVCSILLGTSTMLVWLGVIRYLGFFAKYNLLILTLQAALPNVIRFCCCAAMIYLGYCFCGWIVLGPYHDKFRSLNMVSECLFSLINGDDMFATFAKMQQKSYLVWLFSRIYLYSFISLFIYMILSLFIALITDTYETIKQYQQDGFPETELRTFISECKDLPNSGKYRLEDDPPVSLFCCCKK
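Test system: TRPML3-YFP stable HEK293 cells. Doses: single point at 3 µM. Incubation: dye loading 1 h 37 °C then 30 min ambient, 125 s read. Signal: Fluo-8 calcium dye fluorescence, ex 470-495, em 515-575 nm. Measure: percent activation from peak-to-basal fluorescence ratio, scaled between DMSO and carbachol.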
CRFR2-BP ag = agonists of human CRF-binding protein/CRF-R2 receptor complex; HEK293 CRF-R2/CRF-BP, calcium dye fluorescence (FLIPR); percent of saturating CRF peptide response; activation, % at 13.2 µM; 0.46% of 350,000 active; AID 588473;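 active = activation of at least 50%, plus an integration ratio under a set limit after plate pattern correction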
IMP-1 inh-1 = inhibitors of Pseudomonas aeruginosa IMP-1 metallo-beta-lactamase. AID 1556. purified IMP-1, nitrocefin hydrolysis, epi-absorbance fluorescence. 0.45% of 290,000 active. inhibition, % at 5.6 µM;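 active = inhibition above the mean plus 3 SD of all compounds in the same screening run, cut at about 4.5% in these data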
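Assay system: purified recombinant IMP-1 beta-lactamase. Input: IMP-1 0.2 nM before substrate addition. Buffer or medium: Zinc- and detergent-supplemented HEPES buffer, pH 7.1. Schedule: 25 °C, 15 min preincubation, 25 min reaction. Signal: Epi-absorbance fluorescence, 480 nm excitation, 530 nm emission. Evaluation: percent inhibition from optical density relative to buffer-blank wells.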
VIM-2 inhibitor = inhibitors of Pseudomonas aeruginosa VIM-2 metallo-beta-lactamase | purified VIM-2, nitrocefin hydrolysis, epi-absorbance fluorescence | inhibition, % at 5.6 µM | 0.89% of 290,000 active;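 active = inhibition above the mean of all tested compounds plus 3 SD, cutoff set per screening run, cut at about 7.5% in these data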;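 note: red hydrolysis product quenches plate fluorescence so inhibitors raise well fluorescence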
CRFR2-BP antag = antagonists of CRF-binding protein/CRF-R2 receptor complex. AID 588475. HEK293 CRF-R2/CRF-BP, CRF-induced calcium fluorescence. inhibition, % at 11.8 µM. 0.59% of 350,000 active;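 active = inhibition of the ligand-induced calcium signal above about 50% at the single tested concentration, limit read from the data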
TRPN1 ag = zebrafish TRPN1 (NompC) channel agonism; HEK293 zebrafish TRPN1-YFP, Fluo-8 calcium fluorescence; 100% = response to 87 µM carbachol; activation, % at 3 µM; 0.18% of 220,000 active; AID 1424;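 active = activation above its plate's cutoff, the mean activation of test wells on that plate plus 3 SD, cut at about 19% in these data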
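System: zebrafish TRPN1-YFP in HEK293 cells / Dosing: 3 µM single point / Timing: dye loading 1 h at 37 °C, then 30 min room temperature / Signal: Fluo-8 calcium fluorescence, excitation 470-495 nm, emission 515-575 nm / Read-out basis: percent activation from peak over basal fluorescence ratio, control-normalized / Control set: high carbachol 87 µM, low DMSO alone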
TRPN1 counter = counter-screen for TRPML3 agonists: agonists of zebrafish TRPN1 channel. activation, % at 3 µM. 10% of 310 active. HEK293 zebrafish TRPN1-YFP, Fluo-8 calcium fluorescence; scaled: carbachol wells 100%, DMSO wells 0%. AID 1525. shares compounds with TRPML3 ag;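 active = mean activation over replicates above a set limit taken from the earlier TRPN1 channel primary screen, cut at about 19% in these data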
TRPML3 ag conf = human TRPML3 agonism, confirmation; 80% of 310 active; activation, % at 3 µM; shares compounds with TRPML3 ag; HEK293 TRPML3-YFP, Fluo-8 calcium fluorescence; 100% set by carbachol, 0% by DMSO;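 active = activation above a set limit derived from the earlier primary screen, cut at about 12% in these data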
IMP-1 inh-2 = blocks IMP-1 metallo-beta-lactamase in VIM-2 selectivity screen; inhibition, % at 5.6 µM; shares compounds with VIM-2 inhibitor; purified IMP-1, nitrocefin hydrolysis, epi-absorbance fluorescence; 1,300 tested, under 10 active; AID 1856; call rule not given here
VIM-2 FRET inh = VIM-2 FRET inhibition, artifact counter-screen; shares compounds with VIM-2 inhibitor; purified VIM-2, CCF2 FRET substrate hydrolysis; inhibition, % at 5.6 µM; 23% of 1,300 active; AID 1857;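 active = inhibition above the mean of all tested compounds plus 3 SD, cut at about 19% in these data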
TEM-1 counter = TEM-1 inhibition, counter-screen for VIM-2 inhibitors. shares compounds with VIM-2 inhibitor. Purified TEM-1, nitrocefin hydrolysis, epi-absorbance fluorescence. inhibition, % at 5.6 µM. 3% of 1,300 active. AID 1866;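 active = inhibition above that campaign's mean inhibition plus 3 SD, cut at about 0.46% in these data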
VIM-2 inh conf = confirmation of P. aeruginosa VIM-2 metallo-beta-lactamase inhibitors | shares compounds with VIM-2 inhibitor | purified VIM-2, nitrocefin hydrolysis, epi-absorbance | inhibition, % at 5.6 µM | 96% of 1,300 active;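 active = inhibition of the VIM-2 beta-lactamase enzyme above about 11% from the earlier first-round screen, limit read from the data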
Numbers stand for hits.

Screening CCCCn1c(O)c(C(C)=NCCCn2ccnc2)c(=O)[nH]c1=O returned TRPML3 ag inactive, CRFR2-BP ag inactive, IMP-1 inh-1 inactive, VIM-2 inhibitor inactive, CRFR2-BP antag inactive and TRPN1 ag inactive.
Screening CCC1C(c2cc(OC)c(OC)c(OC)c2)c2cc3c(cc2OC1N1CCCC1)OCO3 (configuration not stated) returned CRFR2-BP ag inactive and CRFR2-BP antag inactive.
Screening Cn1cccc1CN1CCN(C(=O)COc2ccccc2)CC1 returned TRPML3 ag inactive, CRFR2-BP ag inactive, IMP-1 inh-1 inactive, VIM-2 inhibitor inactive, CRFR2-BP antag inactive and TRPN1 ag inactive.
`Cc1ccccc1N1C(=O)NC(=O)/C(=C/c2ccc(N3CCOCC3)o2)C1=O` gave TRPML3 ag inactive, CRFR2-BP ag inactive, IMP-1 inh-1 inactive, VIM-2 inhibitor inactive, CRFR2-BP antag inactive and TRPN1 ag inactive.
CN1CCc2cc3c(c4c2C1Cc1ccccc1-4)OCO3 (configuration not stated) was read as CRFR2-BP ag inactive, IMP-1 inh-1 inactive, VIM-2 inhibitor 19, CRFR2-BP antag inactive, IMP-1 inh-2 inactive, VIM-2 FRET inh inactive, TEM-1 counter inactive and VIM-2 inh conf 11.
`CC1(C)C(=O)CCC2C1=CCC1C2CCC2(C)C(O)CCC12` (configuration not stated) gave CRFR2-BP ag inactive and CRFR2-BP antag inactive.
Screening CCOC(=O)c1cc2c(cn1)[C@H](CCO)NC2 returned CRFR2-BP ag inactive and CRFR2-BP antag inactive.
Screening CCN1CCN(c2ccc(N)cc2)CC1 returned TRPML3 ag inactive, CRFR2-BP ag inactive, IMP-1 inh-1 inactive, VIM-2 inhibitor 38, CRFR2-BP antag inactive, TRPN1 ag inactive, IMP-1 inh-2 inactive, VIM-2 FRET inh inactive, TEM-1 counter inactive and VIM-2 inh conf 27.
`CC(=NCCCn1ccnc1)c1c(O)n(C)c(=O)n(C)c1=O` gave TRPML3 ag inactive, CRFR2-BP ag inactive, IMP-1 inh-1 inactive, VIM-2 inhibitor 66, CRFR2-BP antag inactive and TRPN1 ag inactive.
Screening Cc1cccc(N2C(=O)/C(=C/c3ccc(N4CCN(C)CC4)o3)C(=O)NC2=S)c1C returned TRPML3 ag inactive, CRFR2-BP ag 51, IMP-1 inh-1 inactive, VIM-2 inhibitor inactive, CRFR2-BP antag inactive and TRPN1 ag inactive.
Screening Cc1cc(OCC(=O)NCc2ccncc2)c2c3c(c(=O)oc2c1)CCC3 returned CRFR2-BP ag inactive, IMP-1 inh-1 inactive, VIM-2 inhibitor 72, CRFR2-BP antag inactive, IMP-1 inh-2 inactive, VIM-2 FRET inh inactive, TEM-1 counter inactive and VIM-2 inh conf 78.
For COC(=O)C1=CCCN(C)C1 the results were TRPML3 ag 20, CRFR2-BP ag inactive, IMP-1 inh-1 inactive, VIM-2 inhibitor inactive, CRFR2-BP antag inactive, TRPN1 ag inactive, TRPN1 counter inactive and TRPML3 ag conf 46.
Screening Cc1ccc(-c2cc(-c3ccccc3)cc(-c3ccccc3)[n+]2-c2ccccc2)cc1 returned CRFR2-BP ag 66 and CRFR2-BP antag inactive.
CCc1ccccc1N1C(=O)/C(=C/c2ccc(N3CCN(C)CC3)o2)C(=O)NC1=S was read as TRPML3 ag inactive, CRFR2-BP ag 55, IMP-1 inh-1 inactive, VIM-2 inhibitor inactive, CRFR2-BP antag inactive and TRPN1 ag inactive.
`CN1CCc2cc(O)cc3c2[C@H]1Cc1ccc(O)c(O)c1-3` gave CRFR2-BP ag inactive and CRFR2-BP antag inactive.
C[C@]12CC[C@@H](O)CC1=CC(=O)C1C2CC[C@]2(C)C(=O)[C@H](O)CC12 (some centres not stated) was read as CRFR2-BP ag inactive and CRFR2-BP antag inactive.
`CN1CCN(c2ccc(N)cc2)CC1` gave TRPML3 ag inactive, CRFR2-BP ag inactive, IMP-1 inh-1 inactive, VIM-2 inhibitor 37, CRFR2-BP antag inactive, TRPN1 ag inactive, IMP-1 inh-2 inactive, VIM-2 FRET inh inactive, TEM-1 counter inactive and VIM-2 inh conf 59.
For COc1ccc2nc3c(C)n(C)ccc-3c2c1 the results were CRFR2-BP ag inactive and CRFR2-BP antag inactive.
Screening Cc1cc(OCC(=O)NC(Cc2ccc(Cl)cc2)C(=O)O)c2c3c(c(=O)oc2c1)CCCC3 (configuration not stated) returned CRFR2-BP ag inactive, IMP-1 inh-1 inactive, VIM-2 inhibitor 33, CRFR2-BP antag inactive, IMP-1 inh-2 inactive, VIM-2 FRET inh 47, TEM-1 counter 0.6 and VIM-2 inh conf 37.
For CCN(CC)C(=O)COc1cc(C)cc2oc(=O)c3c(c12)CCCC3 the results were CRFR2-BP ag inactive, IMP-1 inh-1 inactive, VIM-2 inhibitor inactive and CRFR2-BP antag inactive.
Cn1nc(-c2ccc(OCC(=O)N3CCN(Cc4ccccc4)CC3)cc2)c2ccccc2c1=O was read as TRPML3 ag inactive, CRFR2-BP ag inactive, IMP-1 inh-1 inactive, VIM-2 inhibitor 13, CRFR2-BP antag inactive, TRPN1 ag inactive, IMP-1 inh-2 inactive, VIM-2 FRET inh inactive, TEM-1 counter inactive and VIM-2 inh conf 28.
For S=P(NCCNP(=S)(N1CC1)N1CC1)(N1CC1)N1CC1 the results were CRFR2-BP ag inactive and CRFR2-BP antag inactive.
`CN1C(=O)C(C)(C2=CCCCC2)C(=O)NC1=S` (configuration not stated) gave CRFR2-BP ag inactive and CRFR2-BP antag inactive.
For ClCCN(CCCl)c1ccc(-n2cnc3c(Cl)ncnc32)cc1 the results were CRFR2-BP ag inactive and CRFR2-BP antag inactive.
